Test results taken from PMC8752533 (European Journal of Drug Metabolism and Pharmacokinetics, 2021).
“And” between values parts separate entries of the source, which are not always exact repeats. Equal values may be shown once. Read-outs that look alike come from different tables or passages of the source. One block for each compound: values may come before it.

Columns and labels:
CYP3A4 [1] = conditions: human liver microsomes; CYP3A4 inhibitor ketoconazole
[2] = Phase I DDI study with itraconazole: safety and tolerability; type: in vivo, human (healthy male volunteers); conditions: for Treatment-related AEs / Participants with any AE / Gastrointestinal disorders / General disorders and administration site conditions / Infections and infestations / Musculoskeletal and connective tissue disorders / Nervous system disorders / Vascular disorders: DDI + itraconazole study; for Participants with any AE: 16 participants per treatment; for Gastrointestinal disorders / General disorders and administration site conditions / Infections and infestations / Musculoskeletal and connective tissue disorders / Nervous system disorders / Vascular disorders: system organ class
How it was run: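 Healthy males aged 18–50, BMI 18.5–29.9, received a single oral 25 mg test compound dose alone in period 1. In period 2 the same dose was given on day 4 of oral itraconazole, 200 mg QD on days 2–10. Washout was ≥16 days. Dosing followed a standardised breakfast, with 240 ml water. Safety was scored as frequency n (%) of AEs by system organ class, including physical exam findings, alongside labs, vital signs and 12-lead ECG.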

[3] = Analyte stability in human plasma samples containing tripotassium EDTA; type: physicochemical; conditions: human plasma with tripotassium EDTA, -20 °C
CYP3A5 = CYP3A5 (Homo sapiens, UniProt P20815); test: Metabolism of BI 425809 by recombinant CYP isoforms; type: in vitro ADME
Sequence of CYP3A5 (P20815 whole entry, canonical isoform): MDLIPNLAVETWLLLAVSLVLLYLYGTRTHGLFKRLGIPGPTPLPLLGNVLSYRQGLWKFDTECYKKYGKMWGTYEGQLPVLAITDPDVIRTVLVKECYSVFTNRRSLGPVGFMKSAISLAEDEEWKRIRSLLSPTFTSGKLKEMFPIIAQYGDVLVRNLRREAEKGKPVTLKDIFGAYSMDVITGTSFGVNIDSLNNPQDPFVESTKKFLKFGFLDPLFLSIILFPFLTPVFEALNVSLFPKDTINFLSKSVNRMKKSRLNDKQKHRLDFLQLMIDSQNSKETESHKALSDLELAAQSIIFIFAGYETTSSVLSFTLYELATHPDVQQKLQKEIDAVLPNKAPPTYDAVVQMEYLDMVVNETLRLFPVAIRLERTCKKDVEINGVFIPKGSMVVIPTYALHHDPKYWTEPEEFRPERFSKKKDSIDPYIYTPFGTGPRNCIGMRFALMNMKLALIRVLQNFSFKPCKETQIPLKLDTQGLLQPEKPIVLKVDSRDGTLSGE

CYP3A4 [4] = molecular target: CYP3A4 (Homo sapiens, UniProt P08684); type: in vitro ADME; conditions: rCYP3A4, NADPH, up to 60 min
Sequence of CYP3A4 (Homo sapiens, UniProt P08684) (P08684 whole entry): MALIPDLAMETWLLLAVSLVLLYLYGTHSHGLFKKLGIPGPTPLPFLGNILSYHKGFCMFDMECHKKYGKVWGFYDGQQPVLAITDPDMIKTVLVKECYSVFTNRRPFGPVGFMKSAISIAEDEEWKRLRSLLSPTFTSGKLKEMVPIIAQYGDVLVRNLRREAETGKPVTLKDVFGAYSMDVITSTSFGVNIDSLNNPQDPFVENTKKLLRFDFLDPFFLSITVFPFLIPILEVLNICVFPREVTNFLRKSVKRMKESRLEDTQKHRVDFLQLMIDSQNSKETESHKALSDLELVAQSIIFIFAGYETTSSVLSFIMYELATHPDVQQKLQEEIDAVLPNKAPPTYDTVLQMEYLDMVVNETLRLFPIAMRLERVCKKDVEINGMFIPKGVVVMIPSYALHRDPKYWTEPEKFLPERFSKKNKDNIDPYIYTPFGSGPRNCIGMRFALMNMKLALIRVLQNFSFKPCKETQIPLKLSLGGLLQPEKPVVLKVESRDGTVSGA

human liver microsomes = test: Turnover of BI 425809 in human liver microsomes; type: in vitro ADME; conditions: BI 425809 0.2, 2, 10 μM; up to 60 min
[5] = Phase I DDI study with rifampicin: plasma pharmacokinetics of BI 425809; type: in vivo, human (healthy male volunteers); conditions: for AUC(0-inf): AUC0-∞
[6] = tested on: cerebrospinal fluid glycine levels; conditions: multiple oral administrations, doses as low as 10 mg, dose-dependent; cited from earlier work
[7] = Phase I DDI study with rifampicin: safety and tolerability; type: in vivo, human (healthy male volunteers); conditions: for Participants with any AE: 16 participants per treatment
[8] = Phase I DDI study with itraconazole: plasma pharmacokinetics of BI 425809; type: in vivo, human (healthy male volunteers); conditions: for AUC(0-inf): AUC0-∞
CYP3A = test: BI 425809 metabolism by human hepatocytes; type: in vitro ADME; conditions: erythromycin 30 µM, all BI 425809 concentrations evaluated
[9] = doses up to 75 mg in healthy volunteers; cited from earlier work
[10] = BI 425809 + rifampicin relative to BI 425809 alone
[11] = male, human, plasma, oral, 25 mg
[12] = male, human, plasma, oral, 25 mg, gMean, BI 425809 25 mg alone, N = 16
[13] = DDI + rifampicin study, system organ class
[14] = BI 425809 + itraconazole relative to BI 425809 alone

inhibition of formation of BI 425809 metabolites M530 and M544 (CYP3A4 [1]): completely inhibited
Structure (SMILES): CC(=O)N1CCN(c2ccc(OCC3COC(Cn4ccnc4)(c4ccc(Cl)cc4Cl)O3)cc2)CC1 (stereo not shown) [ketoconazole]

Structure (SMILES): CCC(C)n1ncn(-c2ccc(N3CCN(c4ccc(OCC5COC(Cn6cncn6)(c6ccc(Cl)cc6Cl)O5)cc4)CC3)cc2)c1=O (stereo not shown) [Itraconazole, itraconazole, reference compound]
Treatment-related AEs [2]: 1 (6.3) n (%)
Participants with any AE [2]: 4 (25.0) n (%)
Gastrointestinal disorders [2]: 1 (6.3) n (%)
General disorders and administration site conditions [2]: 0 n (%)
Infections and infestations [2]: 2 (12.5) n (%)
Musculoskeletal and connective tissue disorders [2]: 1 (6.3) n (%)
Nervous system disorders [2]: 0 n (%)
Vascular disorders [2]: 0 n (%)
participants who reported ≥ 1 AE ([2]; DDI with itraconazole): 25%
participants with AE considered as drug-related by the investigator ([2]; DDI with itraconazole): 6.3%

Structure (SMILES): C[C@@H](Oc1ccc(S(C)(=O)=O)cc1C(=O)N1C[C@@H]2C[C@]2(c2cc(C(F)(F)F)on2)C1)C(F)(F)F [BI 425809]
period of demonstrated analyte stability [3]: 381 days
% In vitro CYP contribution, Depletion (CYP3A5; CYP3A5, depletion of BI 425809): ~4%
depletion of BI 425809 (CYP3A5; rCYP3A5, NADPH, up to 60 min): > 15%
depletion of BI 425809 (CYP3A4 [4]): > 15%
Treatment-related AEs [2]: 0 (0) n (%)
Participants with any AE [2]: 6 (37.5) n (%)
Gastrointestinal disorders [2]: 0 n (%)
General disorders and administration site conditions [2]: 1 (6.3) n (%)
Infections and infestations [2]: 3 (18.8) n (%)
Musculoskeletal and connective tissue disorders [2]: 1 (6.3) n (%)
Nervous system disorders [2]: 1 (6.3) n (%)
Vascular disorders [2]: 1 (6.3) n (%)
participants who reported ≥ 1 AE ([2]; DDI with itraconazole): 37.5%
tolerability ([2]; both DDI studies (itraconazole and rifampicin), 25 mg single oral dose): well tolerated
turnover of BI 425809 in human liver microsomes (human liver microsomes): No detectable turnover
CL/F, gMean ([5]; BI 425809 25 mg alone, N = 16): 94.6 mL/min
AUC0-168, adjusted gMean ratio T/R (90% CI) [5, 10]: 10.3% and 10.3 (9.3‒11.3) %
AUC0-∞, adjusted gMean ratio T/R (90% CI) [5, 10]: 9.8 (8.8–11.0) %
Cmax, adjusted gMean ratio T/R (90% CI) [5, 10]: 37.4% and 37.4 (33.0‒43.5) %
AUC0-∞, adjusted gMean ([5]; BI 425809 alone (R), inferential analysis): 8.596 µM·h
AUC0-168 ratio ([5]; BI 425809 co-administered with rifampicin relative to BI 425809 alone): 0.10
AUC(0-t) [5, 11]: 8.22 µM·h
half-life [5, 11]: 33.4 h
AUC(0-inf) [5, 12]: 8.6 µM·h
AUC(0-inf) ([5]; male, human, plasma, oral, adjusted gMean, BI 425809 + rifampicin (T), inferential analysis): 0.846 µM·h
AUC(0-inf) ([5]; male, human, plasma, oral, gMean, BI 425809 25 mg + rifampicin, N = 15): 0.837 µM·h
AUC(0-t) ([5]; male, human, plasma, po, 25 mg): 8.22 µM·h
Cmax ([5]; read-out: Cmax, adjusted gMean, BI 425809 alone (R), inferential analysis): 218 nM
Cmax ([5]; read-out: Cmax, gMean, BI 425809 25 mg alone, N = 16): 218 nM
mean increase in cerebrospinal fluid glycine levels [6]: 50%
Participants with Severe AE ([7]; DDI + rifampicin study): 0 (0) n (%)
Treatment-related AEs ([7]; DDI + rifampicin study): 0 (0) n (%)
Participants with any AE ([7]; DDI + rifampicin study): 2 (12.5) n (%)
Gastrointestinal disorders [7, 13]: 0 n (%)
General disorders and administration site conditions [7, 13]: 0 n (%)
Nervous system disorders [7, 13]: 1 (6.3) n (%)
Renal and urinary disorders [7, 13]: 0 n (%)
Respiratory, thoracic and mediastinal disorders [7, 13]: 1 (6.3) n (%)
Skin and subcutaneous tissue disorders [7, 13]: 0 n (%)
participants who reported ≥ 1 AE ([7]; DDI with rifampicin): 12.5%
CL/F, gMean ([8]; BI 425809 25 mg + itraconazole, N = 15): 12.4 mL/min
CL/F, gMean ([8]; BI 425809 25 mg alone, N = 16): 73.3 mL/min
t1/2, gMean ([8]; BI 425809 25 mg alone, N = 16): 45.5 h
AUC0-167, adjusted gMean ratio T/R (90% CI) [8, 14]: 265.3% and 265.3 (240.9‒292.2) %
AUC0-∞, adjusted gMean ratio T/R (90% CI) [8, 14]: 597.0% and 597.0 (514.2‒693.0) %
Cmax, adjusted gMean ratio T/R (90% CI) [8, 14]: 116.1% and 116.1 (108.0‒124.7) %
extrapolated area of AUC0-∞ ([8]; BI 425809 under itraconazole treatment): 56%
AUC(0-t) [8, 11]: 10.2 µM·h
Cmax [8, 11]: 316 nM
AUC(0-inf) ([8]; male, human, plasma, oral, 25 mg, adjusted gMean, BI 425809 alone (R), inferential analysis): 11.1 µM·h
AUC(0-inf) [8, 12]: 11.1 µM·h
AUC(0-inf) ([8]; male, human, plasma, oral, adjusted gMean, BI 425809 + itraconazole (T), inferential analysis): 66.2 µM·h
AUC(0-inf) ([8]; male, human, plasma, oral, gMean, BI 425809 25 mg + itraconazole, N = 15): 65.3 µM·h
AUC(0-t) ([8]; male, human, plasma, po, 25 mg): 10.2 µM·h
Cmax ([8]; read-out: Cmax, adjusted gMean, BI 425809 + itraconazole (T), inferential analysis): 367 nM
increase in Cmax ([8]; with itraconazole versus alone): ~16%
inhibition of depletion of BI 425809 by erythromycin (CYP3A): 92.1–100% and > 90%
tolerability [9]: generally well tolerated

Structure (SMILES): CO[C@H]1/C=C/O[C@@]2(C)Oc3c(C)c(O)c4c(O)c(c(/C=N/N5CCN(C)CC5)c(O)c4c3C2=O)NC(=O)/C(C)=C\C=C\[C@H](C)[C@H](O)[C@@H](C)[C@@H](O)[C@@H](C)[C@H](OC(C)=O)[C@@H]1C [Rifampicin, rifampicin, reference compound]
Participants with Severe AE ([7]; DDI + rifampicin study): 0 (0) n (%)
Treatment-related AEs ([7]; DDI + rifampicin study): 16 (100) n (%)
Participants with any AE ([7]; DDI + rifampicin study): 16 (100) n (%)
Gastrointestinal disorders [7, 13]: 0 n (%)
General disorders and administration site conditions [7, 13]: 1 (6.3) n (%)
Renal and urinary disorders [7, 13]: 16 (100) n (%)
Respiratory, thoracic and mediastinal disorders [7, 13]: 0 n (%)
Skin and subcutaneous tissue disorders [7, 13]: 1 (6.3) n (%)
participants who reported ≥ 1 AE ([7]; DDI with rifampicin): 100%
participants with AE considered as drug-related by the investigator ([7]; DDI with rifampicin): 100%
